This is a sample that favours compounds with a hit; in the whole collection about 2.3% have one here.
GSTO1 counter – GSTO1 inhibition, counter-screen for RBBP9 inhibitors; recombinant GSTO1, activity-based probe fluorescence polarization; P78417; inhibition, % at 5.96 µM; 300,000 tested, 1.1% active;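 active = inhibition above the campaign mean inhibition plus 3 SD, cut at about 35% in these data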;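 also: 0% = GSTO1-1 with DMSO and 100% = wells lacking GSTO1-1 enzyme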
Target sequence (P78417 whole entry, looked up): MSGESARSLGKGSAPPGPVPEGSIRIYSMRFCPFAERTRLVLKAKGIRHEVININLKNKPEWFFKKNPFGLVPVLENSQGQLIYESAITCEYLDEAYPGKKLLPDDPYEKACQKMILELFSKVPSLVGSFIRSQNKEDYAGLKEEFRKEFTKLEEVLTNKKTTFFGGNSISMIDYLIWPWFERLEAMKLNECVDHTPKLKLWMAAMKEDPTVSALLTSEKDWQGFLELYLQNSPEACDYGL
PAD4 FP inh – inhibitors of human PAD4 | Q9UM07 | recombinant PAD4, RCA probe fluorescence polarization | inhibition, % at 6.36 µM | 330,000 tested, 0.41% active | AID 485272;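 active = percent inhibition above a cutoff equal to the mean of all tested compounds plus 3 SD, cut at about 15% in these data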;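 also: 0% = PAD4 with RCA probe and DMSO and 100% = probe without PAD4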
PRMT1 inh – PRMT1 (human) inhibition, primary screen; Q99873; recombinant PRMT1, activity-based probe fluorescence polarization; inhibition, % at 2.79 µM; 370,000 tested, 1.3% active; AID 652257;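 active = inhibition above about 21% made by adding two undisclosed values, limit read from the data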
RBBP9 inh – blocks human serine hydrolase RBBP9; 220,000 tested, 0.2% active; recombinant RBBP9, FP-Rh probe fluorescence polarization; O75884; inhibition, % at 7.94 µM; AID 1515;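 active = inhibition above the campaign mean of all tested compounds plus 3 SD, cut at about 14% in these data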;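 also: plate controls were DMSO wells with RBBP9 for no effect and wells lacking RBBP9 protein for full effect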
Target sequence (O75884 whole entry, looked up): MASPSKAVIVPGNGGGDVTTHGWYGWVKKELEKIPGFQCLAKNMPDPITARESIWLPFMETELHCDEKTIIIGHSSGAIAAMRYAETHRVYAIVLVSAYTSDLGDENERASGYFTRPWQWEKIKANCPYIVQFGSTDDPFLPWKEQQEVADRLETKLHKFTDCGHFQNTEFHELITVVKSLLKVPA
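Controls: DMSO-treated enzyme wells and wells lacking RBBP9 | Material: RBBP9 protein | Technique: Fluorescence polarization | Replication: Single well per compound, no replicates | Buffer or medium: Tris-NaCl-Pluronic buffer, pH 8.0 | Timing: 30 min compound preincubation, 45 min probe labeling, 25 °C | Read-out basis: Percent inhibition from mP, scaled between DMSO and no-protein wells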
PME-1 primary – PME-1 (human) inhibition. inhibition, % at 5.9 µM. Q9Y570. 320,000 tested, 0.53% active. AID 2130. recombinant PME-1, FP-Rh probe fluorescence polarization;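 active = inhibition above the campaign mean of all compounds plus 3 SD, cut at about 26% in these data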;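 also: competitive labeling of PME-1 active site by serine hydrolase directed probe; 0% = PME-1 with DMSO and 100% = wells lacking PME-1 enzyme; inhibitors block probe labeling so polarization falls and inhibition rises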
Fam108B counter – Fam108B inhibition, counter-screen for RBBP9 inhibitors; 300,000 tested, 0.33% active; inhibition, % at 9.51 µM; recombinant Fam108B, FP-Rh probe fluorescence polarization;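 active = inhibition above the screen mean inhibition plus 3 SD, computed separately per campaign, cut at about 18% in these data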;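 also: inhibitors lower polarization as less probe binds the enzyme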
PRMT1 inh conf – PRMT1 (human) inhibition, FP confirmation; recombinant His-PRMT1, activity-based probe fluorescence polarization; 3,300 tested, 42% active; inhibition, % at 2.79 µM; shares compounds with PRMT1 inh;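 active = mean inhibition across replicates above the hit cutoff derived for the earlier primary screen, cut at about 22% in these data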
The depositor's hits bear a star; . = not tested or not shown.

SMILES	GSTO1 counter	PAD4 FP inh	PRMT1 inh	RBBP9 inh	PME-1 primary	Fam108B counter	PRMT1 inh conf
CCCCCNC(=O)C(c1cccc2ccccc12)n1c(=O)c(-c2ccco2)nc2ccccc21 (stereo not drawn)	.	.	31.8*	.	.	.	14.0
Cc1nnc(SCC(=O)Nc2sc3c(c2C(N)=O)CCCC3)[nH]c1=O	12.3	-2.8	4.8	-7.2	-0.2	-3.9	.
COc1cc(-n2c(C)nc3cccnc32)c(Cl)cc1C(=O)O	0.6	0.8	3.0	.	-5.3	2.9	.
CC(=O)c1cccc(NS(=O)(=O)c2ccc(N/C=C/C(=O)c3ccc(F)cc3)cc2)c1	-12.1	-5.7	-2.3	-8.2	7.9	6.4	.
Cc1cc(=O)oc2c3c(cc(OCC(=O)NCC(=O)N[C@H](C(=O)O)C(C)C)c12)OC(C)(C)CC3	2.7	-3.7	1.7	.	3.3	2.0	.
COc1c(O)cccc1[C@@H](O)C1CCN(CCc2ccc(F)cc2)CC1	5.3	-1.0	35.8*	.	-1.5	1.5	-1.6
COc1ccc2[nH]c(S(=O)Cc3ncc(C)c(OC)c3C)nc2c1 (stereo not drawn)	20.1	0.1	34.4*	.	0.8	-0.5	-4.5
O=C(c1ccccc1)c1ccc(OCC(O)CN2CCN(Cc3ccccc3)CC2)cc1 (stereo not drawn)	-5.2	-0.1	1.5	-10.7	-6.0	-6.0	.
O=C1C2C3C=CC(C3=C(c3ccccc3)c3ccccc3)C2C(=O)N1Cc1ccccc1 (stereo not drawn)	-2.9	-3.9	6.5	-4.8	-6.0	-0.5	.
COc1ccc(C2NN=C(c3c[nH]c4ccccc34)C2O)cc1 (stereo not drawn)	-9.7	-20.2	-1.3	.	5.2	4.5	.
CCN(CC)C(=S)SCC(=O)Nc1nc(=O)c2ccccc2s1	-4.9	4.3	44.3*	0.5	2.4	1.8	-6.3
Cc1cc(C)c2[nH]c(=O)c(CN(CC3CCCO3)C(=S)NCc3ccco3)cc2c1 (stereo not drawn)	-1.4	-9.3	-1.4	-8.0	-6.0	-1.0	.
O=C(O)c1ccccc1Nc1cc(Cl)c2nonc2c1[N+](=O)[O-]	30.2	-1.3	61.9*	.	-0.1	1.2	47.6*
CCCN1C(=O)c2cccc3c(N4CCCCC4)ccc(c23)C1=O	-0.8	-1.0	84.2*	-2.8	5.5	5.4	51.5*
Cc1ccc(C)c(N2CCN(C(=O)c3ccc4nc(-c5ccco5)c(-c5ccco5)nc4c3)CC2)c1	7.3	2.5	44.0*	0.8	6.4	-1.8	19.4
COc1cc(OC)c(C2CC(=O)N3CN(c4ccc(C)cc4)CSC3=C2C#N)cc1OC (stereo not drawn)	23.7	-8.6	62.4*	2.8	5.7	5.7	92.9*
Cc1ccc(SCCN2CCC(C(C)(C)C)CCC2=O)cc1 (stereo not drawn)	-0.3	0.5	2.4	.	9.4	0.6	.
Cc1ccc(/C=C2\SC(=S)N(C3CCS(=O)(=O)C3)C2=O)cc1 (stereo not drawn)	8.7	-5.1	9.8	-5.0	6.5	-4.0	.
COc1cccc(C2=NOC(C(=O)Nc3cccc(C(C)=O)c3)C2)c1 (stereo not drawn)	-3.7	-2.7	-2.1	-7.0	2.8	-1.4	.
O=C1C=CC(=Nc2ccc3c(c2)Cc2cc(F)ccc2-3)O1	.	.	73.5*	.	.	.	86.7*
O=C(O)c1cccc(Nc2ccc([N+](=O)[O-])c3nonc23)c1	3.5	-4.7	4.2	.	-7.8	-2.8	.
COc1ccc(C(=S)N2CCN(C)CC2)cc1	3.0	3.0	29.9*	2.4	0.1	1.7	8.3
N#Cc1ccc(S(=O)(=O)NC2CCN(Cc3ccccc3)CC2)cc1	9.4	-0.5	-2.7	-5.0	-0.4	-2.4	.
Cc1nn(C)c(C)c1N1C(=O)c2cccc3c(Br)ccc(c23)C1=O	5.3	4.9	56.5*	-4.0	8.9	0.8	0.1
COc1ccc(C(C(=O)NC(C)(C)C)n2c(=O)c(-c3ccco3)nc3ccccc32)cc1 (stereo not drawn)	.	.	31.1*	.	.	.	6.9
SMILES	GSTO1 counter	PAD4 FP inh	PRMT1 inh	RBBP9 inh	PME-1 primary	Fam108B counter	PRMT1 inh conf
NC(=O)c1ccccc1NC(=O)CSc1cn[nH]n1	10.3	-6.9	2.6	.	-3.7	-1.8	.
O=C(NNc1cc(N2CCOCC2)nc(N2CCOCC2)n1)c1ccc(Cl)c(Cl)c1	1.2	-0.8	-3.3	-1.9	4.5	7.4	.
O=C(N/N=C/c1ccc(OC(=O)c2ccc3c(c2)OCO3)cc1)c1cncc(Br)c1	1.6	-3.8	-1.1	-6.7	-5.0	-22.5	.
Cc1ccc(C(=O)O/N=C(\N)c2ccccn2)c(Cl)c1	0.2	5.7	-4.0	.	10.3	5.8	.
CC(C)[C@H](NC(=O)C1CCN(S(=O)(=O)c2ccccc2)CC1)C(=O)NCc1ccc(F)cc1	1.1	-2.2	4.1	.	6.5	-1.5	.
Oc1ccccc1C(=S)N1CCN(C(=S)c2ccccc2O)CC1	-4.7	-3.7	42.5*	.	-2.8	-3.1	18.7
COc1ccc2nc(N3C(=O)C(O)=C(C(=O)c4ccco4)C3c3ccc(C)o3)sc2c1 (stereo not drawn)	.	.	34.2*	.	.	.	13.7
C[C@H]1CCCC(=O)N[C@@H](c2ccccc2)[C@@H](C)CCCC(=O)N[C@H]1c1ccccc1	.	.	2.2	.	.	.	.
COc1ccc(C(=O)Oc2ccc(C(=S)N3CCOCC3)cc2)cc1	-4.3	-3.1	57.2*	0.2	3.0	-3.4	2.0
CN(C)CCCN1C(=O)c2cccc3c(Br)ccc(c23)C1=O	-0.4	0.4	38.1*	-10.4	5.7	-1.6	9.8
CC(=O)Nc1c(O)c2ccccc2[nH]c1=O	8.7	-2.2	36.2*	1.6	5.4	-3.8	13.3
Cc1ccc(C(=O)/C=C/C(=O)O)cc1	3.0	1.6	40.2*	-10.6	-2.5	-3.1	30.3*
Cn1c(SSc2ccc(-c3cccnc3)n2C)ccc1-c1cccnc1	.	.	68.9*	.	.	.	77.2*
O=C1CCCc2ccccc2N1Cc1ccccc1Cl	6.7	-1.8	2.3	7.8	-1.0	-0.6	.
O=C(c1cccc(Cl)c1)N1CCN(c2ccc(N3CCOCC3)nn2)CC1	2.9	1.0	0.1	.	-4.0	0.2	.
CCOC(=O)[C@]12CCCC=C1N(CCc1ccc(OC)c(OC)c1)C(=O)[C@H](CC(=O)N1CCN(C(=O)C3CC3)CC1)C2	.	.	-1.3	.	.	.	.
COC(=O)c1c(NC(=S)NN2CCN(C)CC2)sc2c1CCC(C)C2 (stereo not drawn)	9.9	-2.6	14.5	-5.7	8.2	1.8	.
COc1ccccc1N1C(=O)CC(Sc2n[nH]c(-c3cccc(C)c3)n2)C1=O (stereo not drawn)	-2.5	4.7	88.1*	-5.2	-0.9	-1.2	72.5*
C=CCN(CC=C)Cc1cc(=O)oc2cc(OC)c(Cl)cc12	.	.	-1.3	.	.	.	.
COc1ccc(-c2cc(-c3ccccc3)nc(NN)n2)cc1OC	-8.6	-6.9	2.2	.	-6.5	-1.9	.
CCCCC(=O)Nc1c(O)c2ccccc2[nH]c1=O	0.4	-2.2	30.5*	-3.4	4.5	4.0	-3.4

Bioassay records deposited in PubChem BioAssay by The Scripps Research Institute Molecular Screening Center.
